Rows were chosen to be rich in hits. Some 2.2% of all compounds tested hit in one or more screens of this group.
NS3 helicase inh: HCV NS3 helicase inhibition | NS3 helicase DNA unwinding, Cy5 molecular beacon fluorescence | inhibition, % at 10.9 µM | hit rate 0.56% among 290,000 | AID 1800;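 active = inhibition above the mean of all tested compounds plus 3 SD, set per campaign, cut at about 35% in these data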
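Control set: DMSO versus 110 µM thioflavine S; Material: NS3 helicase fragment of HCV; Measured by: Cy5 fluorescence at 0 and 60 min, beacon hairpin quenching; Read-out basis: percent inhibition from t60/t0 fluorescence ratio; Times: reaction time 60 min, 25 °C; Repeats: single replicate; Compound dosing: single dose, 10.9 µM nominal final, DMSO 0.8% final.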
GRK2 inh: blocks RNA aptamer binding to human GRK2 | P25098 | bead flow cytometry, FAM-aptamer displacement from GRK2 | inhibition of aptamer binding, % at 10 µM | hit rate 0.59% among 330,000;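 active = inhibition of aptamer binding above 40%, roughly 3 SD of noise, on plates passing a quality check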;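 also: median bead fluorescence of bound FAM aptamer so fluorescent compounds give negative values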
GPR7 antagonist: antagonists of human GPR7 (neuropeptides B/W receptor 1) | AID 1861 | inhibition, % at 4.4 µM | P48145 | hit rate 1.1% among 290,000 | GPR7-expressing cells, fluorescence antagonist assay; in the data active = inhibition above about 16%, passing the limit was not always enough;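 also: cells stimulated with the agonist NPW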
FID counter: counter-screen for HCV NS3 helicase inhibitors: DNA intercalator displacement; DNA fluorescent intercalator displacement, fluorescence; inhibition, % at 7.9 µM; hit rate 0.17% among 290,000; AID 1845; in the data active = inhibition above about 37%;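 also: higher means more ethidium bromide displaced from hairpin DNA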
HCV core dimer: HCV core protein dimerization inhibition | TR-FRET GST/Flag-core106 dimerization, 1536-well | inhibition, % at 5 µM | hit rate 0.33% among 300,000 | AID 1899;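 active = inhibition above the mean of all tested compounds plus 3 SD, set per screening campaign, cut at about 45% in these data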
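test system = GST/Flag-tagged HCV core106 proteins | probe or stimulus = Eu donor and XL665 acceptor anti-tag antibodies | times = compound-protein-antibody incubation 4 h at 22.5 °C | signal = TR-FRET, excitation 340 nm, emission 617 and 671 nm | measure = percent inhibition of core106 dimerization signal | controls = wells lacking GST-core106 and wells with excess unlabelled core106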
DAGLB inh: diacylglycerol lipase beta (human) inhibition; inhibition, % at 5.17 µM; Q8NCG7; AID 504411; hit rate 0.059% among 340,000; HEK293T DAGLB membrane lysate, EnzChek fluorogenic substrate; in the data active = inhibition above about 34%
Target sequence (Q8NCG7 whole entry, looked up): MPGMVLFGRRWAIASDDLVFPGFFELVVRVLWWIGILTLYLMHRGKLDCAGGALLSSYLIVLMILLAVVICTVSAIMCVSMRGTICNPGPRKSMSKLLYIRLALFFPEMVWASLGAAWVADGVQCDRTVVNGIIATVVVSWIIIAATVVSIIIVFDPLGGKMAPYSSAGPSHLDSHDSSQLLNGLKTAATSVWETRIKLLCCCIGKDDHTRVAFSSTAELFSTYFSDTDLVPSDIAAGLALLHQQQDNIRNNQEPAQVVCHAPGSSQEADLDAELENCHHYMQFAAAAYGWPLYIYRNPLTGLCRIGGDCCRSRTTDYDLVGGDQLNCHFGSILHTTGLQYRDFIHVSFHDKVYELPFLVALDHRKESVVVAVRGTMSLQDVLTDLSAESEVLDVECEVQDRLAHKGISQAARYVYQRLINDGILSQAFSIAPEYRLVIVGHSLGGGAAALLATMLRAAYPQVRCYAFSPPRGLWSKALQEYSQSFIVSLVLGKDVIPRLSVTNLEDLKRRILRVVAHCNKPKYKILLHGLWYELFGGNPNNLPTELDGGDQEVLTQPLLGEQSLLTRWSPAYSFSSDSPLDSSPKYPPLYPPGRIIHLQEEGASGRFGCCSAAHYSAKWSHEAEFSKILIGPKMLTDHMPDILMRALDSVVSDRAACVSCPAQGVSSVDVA
GPR7 antag cf: human GPR7 antagonism, confirmation assay; AID 1952; GPR7-expressing cells, calcium fluorescence antagonist mode; inhibition, % at 4.4 µM; shares compounds with GPR7 antagonist; hit rate 52% among 2,400; in the data active = inhibition above about 24%;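 also: stimulated with the GPR7 agonist NPW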
MCHR1 antagonist: MCHR1 (human) antagonism in GPR7 counter-screen | shares compounds with GPR7 antagonist | MCHR1-expressing cells, fluorescence antagonist assay | inhibition, % at 4.4 µM | hit rate 62% among 2,400; in the data active = inhibition above about 22%
Numbers stand for hits; 0 = inactive; - = no result shown.

SMILES	NS3 helicase inh	GRK2 inh	GPR7 antagonist	FID counter	HCV core dimer	DAGLB inh	GPR7 antag cf	MCHR1 antagonist
CC(C)(C)OC(=O)N1CCC(c2c(C(=O)NCC3CCN(C4CCCC4)C3)cnn2-c2ccccc2Cl)CC1 (centres undefined)	0	0	44	0	0	0	49	23
Clc1ccc(Cn2ncc3c(NCc4ccco4)ncnc32)c(Cl)c1	0	0	28	0	0	-	37	56
COc1ccccc1NC(=O)COC(=O)/C=C/c1ccc2c(c1)OCO2	0	0	33	0	0	0	0	0
CC(CCc1ccccc1)NC(=O)COC(=O)c1ccc(NC(=O)CC#N)cc1 (centres undefined)	0	0	0	0	0	0	-	-
O=c1cc(O)c2ccc(O)cc2o1	0	0	0	0	0	0	-	-
O=C(O)CN1C(=O)/C(=C\c2cccc(OCc3ccc(Cl)cc3)c2)SC1=S	0	0	0	0	0	0	-	-
COC(=O)N/N=C(\C)c1cccs1	0	0	0	0	0	0	-	-
COc1ccc(/C=C2\C(=O)ON=C2c2ccccc2)cc1	0	0	0	0	0	0	-	-
O=C(CSc1nc2ccc(NC(=O)c3ccccc3C(=O)O)cc2s1)Nc1ccc(F)c([N+](=O)[O-])c1	0	0	26	0	0	0	26	66
CCOc1ccc(NC(=S)N2CCC(NC(=O)C3CCCCC3)CC2)cc1	0	0	28	0	0	0	0	0
O=C(NNc1ccc([N+](=O)[O-])cc1)c1ccccc1Cl	0	0	0	0	0	0	-	-
O=C(c1ccco1)N1CCN(S(=O)(=O)c2ccc(Br)s2)CC1	0	0	47	0	0	0	0	0
O=C(COC(=O)CCc1c[nH]c2ccccc12)Nc1ccc([N+](=O)[O-])cc1	0	0	26	0	0	0	49	41
c1ccc(CNc2ncnc3c2cnn3Cc2ccccc2)cc1	0	0	28	0	0	0	53	51
COc1ccc(-c2nn(-c3ccccc3)cc2/C=C2/SC(=S)N(CCC(=O)O)C2=O)cc1	0	0	0	0	0	0	-	-
CC(=O)c1ccc(N2CCN(C(=O)Cc3ccccc3)CC2)c(F)c1	0	0	45	0	0	0	0	0
CN(Cc1ccccc1)C(=O)COC(=O)CN1C(=O)c2ccccc2C1=O	-	0	-	-	-	0	-	-
CCOc1ccccc1N1CCN(C(=O)/C=C/c2cccc([N+](=O)[O-])c2)CC1	0	0	21	0	0	0	32	41
COc1ccc(/C=C(\C#N)C(=O)NCCc2ccccc2)cc1OCc1ccccc1	0	0	0	0	0	0	-	-
CN(C)CCCNC(=O)/C(=C\c1ccc(-c2ccc(Br)cc2)o1)NC(=O)c1ccccc1	0	0	0	0	0	0	-	-
Cc1cccc2cc(C3CC(c4ccco4)=NN3S(C)(=O)=O)c(Cl)nc12 (centres undefined)	0	0	22	0	0	0	0	0
CCCCCc1ccc(-c2cn(Cc3ccc([N+](=O)[O-])cc3)nn2)cc1	0	0	33	0	0	0	37	57
O=C(CN1CCOCC1)N/N=C/c1ccc(-c2cccc(Cl)c2Cl)o1	0	0	0	0	0	0	-	-
N=c1c(C(=O)NCCc2ccccc2)cc2c(=O)n3ccccc3nc2n1Cc1ccco1	0	0	28	0	0	0	52	49
Cc1ccc(OC(C)C(=O)Nc2ccc(S(=O)(=O)N3CCOCC3)cc2)cc1 (centres undefined)	0	0	0	0	0	0	-	-
CCc1nc2ccc(C(=O)N3CCN(c4ccc([N+](=O)[O-])cc4)CC3)cc2nc1CC	0	0	29	0	0	0	24	86
COc1ccc(NC(=O)COC(=O)c2c3c(nc4ccccc24)CCCC3)cc1Cl	0	0	32	0	0	0	35	73
CCCCC1(CC)SCC(=O)NC1=O (centres undefined)	-	-	-	-	-	0	-	-
Cc1onc(-c2c(F)cccc2Cl)c1C(=O)OCC(=O)Nc1cccc(S(=O)(=O)N(C)C)c1	-	-	-	-	-	0	-	-
Cc1cc(-c2csc(NC(=O)C3=COCCO3)n2)c(C)n1C	-	0	-	-	0	0	-	-

Compound activity as filed in PubChem BioAssay.
